Laboratory results from ChEMBL document CHEMBL3124890, “SAR studies on trisubstituted benzimidazoles as inhibitors of Mtb FtsZ for the development of novel antitubercular agents” (J Med Chem, 2013).
≈ marks a conversion by molar mass, not a printed value.

What was measured:
[1] = test system: Mycobacterium tuberculosis; assay: […]; format: functional
Method in brief: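 Strains were grown at 37 °C in 7H9 Middlebrook broth with 10% OADC, 0.05% Tween and 0.2% glycerol. Compounds were dissolved in DMSO and serially diluted 2-fold, then bacteria were added. Plates were incubated 6 days at 37 °C, then 24 h more with Alamar Blue. MIC was the lowest concentration (μg/mL) that prevented the colour change. Run in triplicate.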

Vero = assay: Cytotoxicity against Vero cells after 3 days by Alamar Blue assay; format: cell-based; conditions: Chlorocebus sabaeus, 72 h
Method in brief: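 Vero (African green monkey kidney epithelial) cells were grown without CO₂ in L15 with antibiotics and heat-inactivated calf serum. Cells in medium with 2X Alamar Blue were added at 1.3×10^4 cells/well to 2-fold serial drug dilutions. Plates were incubated 3 days at 37 °C, and IC50 was calculated per the manufacturer's directions.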

[2] = molecular target: T1, Cell division protein FtsZ (Mycobacterium tuberculosis) (UniProt P9WN95); assay: Inhibition of Mycobacterium tuberculosis FtsZ polymerization expressed in Escherichia coli BL21 (DE3) using GTP as substrate by spectrofluorimetric analysis
T1 sequence (whole entry): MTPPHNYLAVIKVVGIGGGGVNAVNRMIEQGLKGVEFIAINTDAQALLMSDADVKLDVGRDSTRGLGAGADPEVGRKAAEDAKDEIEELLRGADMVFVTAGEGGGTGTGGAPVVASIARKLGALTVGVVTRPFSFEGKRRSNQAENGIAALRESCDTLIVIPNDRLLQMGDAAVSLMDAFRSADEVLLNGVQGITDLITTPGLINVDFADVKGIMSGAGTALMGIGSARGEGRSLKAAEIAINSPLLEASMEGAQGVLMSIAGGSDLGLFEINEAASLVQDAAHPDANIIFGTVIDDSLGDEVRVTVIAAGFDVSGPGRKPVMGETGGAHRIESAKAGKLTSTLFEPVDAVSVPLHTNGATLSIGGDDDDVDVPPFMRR

Compound	MIC ([1]; H37Rv, 144 h) [µg/mL]	IC50 (Vero) [µg/mL]	MIC ([1]; W210, 144 h) [µg/mL]	inhibition [2]
CCN(CC)c1cc2[nH]c(C3CCCCC3)nc2cc1NC(=O)c1cnccn1	10 (≈ 25.5 µM)	> 100		
CCCCOC(=O)Nc1cc2nc(C3CCCCC3)[nH]c2cc1N(CC)CCN(CC)CC	50 (≈ 109 µM)	> 50		
NNC(=O)c1ccncc1 [ISONIAZID]	0.013 (≈ 0.0948 µM)		0.01 (≈ 0.0729 µM)	
O=C(Nc1cc2nc(C3CCCCC3)[nH]c2cc1N1CCCC1)OCc1ccccc1	3.13 (≈ 7.48 µM)			
CCN(CC)c1cc2[nH]c(C3CCCCC3)nc2cc1NC(=O)c1ccc(OC)cc1	1.56 (≈ 3.71 µM)			
CN(C)c1cc2[nH]c(C3CCCCC3)nc2cc1NC(=O)c1cccs1	5 (≈ 13.6 µM)	> 100		
COc1ccc(C(=O)Nc2cc3nc(C4CCCCC4)[nH]c3cc2N2CCCC2)cc1	6.25 (≈ 14.9 µM)	> 100		
CCCCCC(=O)Nc1cc2nc(C3CCCCC3)[nH]c2cc1N1CCCC1	6.25 (≈ 16.3 µM)	> 100		
CCN(CC)c1cc2[nH]c(C3CCCCC3)nc2cc1NC(=O)c1ccc(F)cc1	> 100	> 100		
CCc1ccc(C(=O)Nc2cc3nc(C4CCCCC4)[nH]c3cc2N(CC)CC)cc1	1.56 (≈ 3.73 µM)	> 100		
CCN(CC)c1cc2[nH]c(C3CCCCC3)nc2cc1NC(=O)c1ccc(OC(F)F)cc1	> 100	> 100		
CCN(CC)c1cc2[nH]c(C3CCCCC3)nc2cc1NC(=O)OCC(F)(F)F	1.56 (≈ 3.78 µM)	> 100		
O=C(Nc1cc2nc(C3CCCCC3)[nH]c2cc1N1CCCC1)c1ccccc1	6.25 (≈ 16.1 µM)	> 100		
O=C(NCc1ccccc1)Nc1cc2nc(C3CCCCC3)[nH]c2cc1N1CCCC1	25 (≈ 59.9 µM)	> 100		
CCN(CC)c1cc2[nH]c(C3CCCCC3)nc2cc1NC(=O)c1ccc(OC(F)(F)F)cc1	> 100	> 100		
CCOCCOC(=O)Nc1cc2nc(C3CCCCC3)[nH]c2cc1N1CCCC1	1.56 (≈ 3.89 µM)	> 100		
CCCCCC(=O)Nc1cc2nc(C3CCCCC3)[nH]c2cc1N(C)C	1.25 (≈ 3.51 µM)	> 100		
CCCCOC(=O)Nc1cc2nc(C3CCCCC3)[nH]c2cc1N(CC)CCN(C)C	100 (≈ 233 µM)	> 100		
CN(C)c1cc2[nH]c(C3CCCCC3)nc2cc1NC(=O)c1cccc(Br)c1	3.13 (≈ 7.09 µM)	> 100		
CCCCNC(=O)Nc1cc2nc(C3CCCCC3)[nH]c2cc1N(C)C	6.25 (≈ 17.5 µM)	> 100		
O=C(Nc1cc2nc(C3CCCCC3)[nH]c2cc1N1CCCC1)OCC(F)(F)F	0.31 (≈ 0.755 µM)	> 100		
CCN(CC)c1cc2[nH]c(C3CCCCC3)nc2cc1NC(=O)c1cccc(Br)c1	> 100	> 100		
CCCCOC(=O)Nc1cc2nc(C3CCCCC3)[nH]c2cc1N(CCC)CCC	6.25 (≈ 15.1 µM)	> 100		

Compound	MIC ([1]; H37Rv, 144 h) [µg/mL]	IC50 (Vero) [µg/mL]	MIC ([1]; W210, 144 h) [µg/mL]	inhibition [2]
CCCC(C)OC(=O)Nc1cc2nc(C3CCCCC3)[nH]c2cc1N(CC)CC (stereo unspecified)	> 50	> 100		
CN(C)c1cc2[nH]c(C3CCCCC3)nc2cc1NC(=O)c1ccc(C(C)(C)C)cc1	1.56 (≈ 3.73 µM)	> 100		
Cc1ccc(C(=O)Nc2cc3nc(C4CCCCC4)[nH]c3cc2N2CCCC2)cc1	3.13 (≈ 7.78 µM)	> 100		
CCN(CC)c1cc2[nH]c(C3CCCCC3)nc2cc1NC(=O)c1ccc(N(C)C)cc1	12.5 (≈ 28.8 µM)			
CN(C)c1cc2[nH]c(C3CCCCC3)nc2cc1NC(=O)c1ccc(OC(F)(F)F)cc1	0.16 (≈ 0.358 µM)	> 100		
COc1ccc(CC(=O)Nc2cc3nc(C4CCCCC4)[nH]c3cc2N(C)C)cc1	> 100	> 100		
CCCc1ccc(C(=O)Nc2cc3nc(C4CCCCC4)[nH]c3cc2N(C)C)cc1	0.63 (≈ 1.56 µM)	> 100		
COc1ccc(C(=O)Nc2cc3nc(C4CCCCC4)[nH]c3cc2N(C)C)cc1	0.31 (≈ 0.79 µM)	> 100		
COCCOC(=O)Nc1cc2nc(C3CCCCC3)[nH]c2cc1N1CCCC1	3.13 (≈ 8.1 µM)	> 100		
CCOc1ccc(C(=O)Nc2cc3nc(C4CCCCC4)[nH]c3cc2N(CC)CC)cc1	> 100	> 100		
CCCOCC(=O)Nc1cc2nc(C3CCCCC3)[nH]c2cc1N(CC)CC	25 (≈ 64.7 µM)	> 100		
Cc1ccc(C(=O)Nc2cc3nc(C4CCCCC4)[nH]c3cc2N(C)C)cc1	0.31 (≈ 0.823 µM)	> 100		
CCN(CC)c1cc2[nH]c(C3CCCCC3)nc2cc1NC(=O)OCCOCCOC	12.5 (≈ 28.9 µM)	> 100		
CCN(CC)c1cc2[nH]c(C3CCCCC3)nc2cc1NC(=O)c1ccc(Br)cc1	100 (≈ 213 µM)	> 100		
CCCCOC(=O)Nc1cc2nc(C3CCCCC3)[nH]c2cc1N(CC)CC		> 100	1.25 (≈ 3.23 µM)	
CCCCOC(=O)Nc1cc2nc(C3CCCCC3)[nH]c2cc1N(C)CCN(C)C	> 100	> 100		
CN(C)c1cc2[nH]c(C3CCCCC3)nc2cc1NC(=O)c1ccc(F)cc1F	0.31 (≈ 0.778 µM)	> 100		
CCCNC(=O)Nc1cc2nc(C3CCCCC3)[nH]c2cc1N(CC)CC	> 100	> 100		
CCCCOC(=O)Nc1cc2nc(C3CCCCC3)[nH]c2cc1N1CCCC1	0.39 (≈ 1.01 µM)			
CN(C)c1cc2[nH]c(C3CCCCC3)nc2cc1NC(=O)c1ccccc1	1.56 (≈ 4.3 µM)	> 100		
CCCN(CCC)c1cc2[nH]c(C3CCCCC3)nc2cc1NC(=O)c1ccccc1	> 100	> 100		
CCOCCOC(=O)Nc1cc2nc(C3CCCCC3)[nH]c2cc1N(C)C	0.31 (≈ 0.828 µM)	> 100		
CN(C)c1cc2[nH]c(C3CCCCC3)nc2cc1NC(=O)c1ccc(F)cc1	0.63 (≈ 1.66 µM)	> 100		

Compound	MIC ([1]; H37Rv, 144 h) [µg/mL]	IC50 (Vero) [µg/mL]	MIC ([1]; W210, 144 h) [µg/mL]	inhibition [2]
CCCN(CCC)c1cc2[nH]c(C3CCCCC3)nc2cc1NC(=O)OCc1ccccc1	> 100	> 100		
CCCNC(=O)Nc1cc2nc(C3CCCCC3)[nH]c2cc1N1CCCC1	100 (≈ 271 µM)	> 100		
CCN(CC)c1cc2[nH]c(C3CCCCC3)nc2cc1NC(=O)c1ccc(C)cc1	12.5 (≈ 30.9 µM)	> 100		
CN(C)c1cc2[nH]c(C3CCCCC3)nc2cc1NC(=O)OCC(F)(F)F	0.63 (≈ 1.64 µM)	> 100		Dose-dependent effect
CCCOCC(=O)Nc1cc2nc(C3CCCCC3)[nH]c2cc1N1CCCC1	12.5 (≈ 32.5 µM)	> 100		
O=C(CCc1ccccc1)Nc1cc2nc(C3CCCCC3)[nH]c2cc1N1CCCC1	12.5 (≈ 30 µM)	> 100		
CN(C)c1cc2[nH]c(C3CCCCC3)nc2cc1NC(=O)c1ccco1	6.25 (≈ 17.7 µM)	> 100		
CCCCCC(=O)Nc1cc2nc(C3CCCCC3)[nH]c2cc1N(CC)CC	12.5 (≈ 32.5 µM)			
CCc1ccc(C(=O)Nc2cc3nc(C4CCCCC4)[nH]c3cc2N(C)C)cc1	0.16 (≈ 0.41 µM)	> 100	0.16 (≈ 0.41 µM)	Dose-dependent effect
CCOCCOC(=O)Nc1cc2nc(C3CCCCC3)[nH]c2cc1N(CC)CC	1.56 (≈ 3.88 µM)	> 100		
CCCOCC(=O)Nc1cc2nc(C3CCCCC3)[nH]c2cc1N(C)C	6.25 (≈ 17.4 µM)	< 50		
CN(C)c1cc2[nH]c(C3CCCCC3)nc2cc1NC(=O)c1ccc(OC(F)F)cc1	0.31 (≈ 0.723 µM)	> 100		
CN(C)c1cc2[nH]c(C3CCCCC3)nc2cc1NC(=O)OCc1ccccc1	0.16 (≈ 0.408 µM)	> 100		
C=Cc1cccc(C(=O)Nc2cc3nc(C4CCCCC4)[nH]c3cc2N(CC)CC)c1	25 (≈ 60 µM)	> 100		
CCCc1ccc(C(=O)Nc2cc3nc(C4CCCCC4)[nH]c3cc2N(CC)CC)cc1	> 100			
CCCCNC(=O)Nc1cc2nc(C3CCCCC3)[nH]c2cc1N1CCCC1	25 (≈ 65.2 µM)	> 100		
O=C(Nc1cc2nc(C3CCCCC3)[nH]c2cc1N1CCCC1)c1ccc(Br)cc1	1.56 (≈ 3.34 µM)	> 100		
CCN(CC)c1cc2[nH]c(C3CCCCC3)nc2cc1NC(=O)NCc1ccccc1	> 100	> 100		
CCCCNC(=O)Nc1cc2nc(C3CCCCC3)[nH]c2cc1N(CC)CC	> 100	> 100		
CN(C)c1cc2[nH]c(C3CCCCC3)nc2cc1NC(=O)c1ccc(Br)cc1	0.31 (≈ 0.702 µM)	> 100		
CCN(CC)c1cc2[nH]c(C3CCCCC3)nc2cc1NC(=O)c1ccc(F)cc1F	> 100	> 100		
